Measurements from ChEMBL document CHEMBL1140876, “Synthesis and antibacterial property of quinolines with potent DNA gyrase activity” (2009).
Converted amounts (≈) assume the structure as drawn. The source made the active and inactive calls. The calls are words filed in the database; no cut-off is given here.

Columns and labels:
[1] = Inhibition of DNA gyrase assessed as conversion of relaxed pBR322 to supercoiled form
In short: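 Supercoiling in 15 µL reactions: gyrase assay buffer, 150 ng relaxed pBR322, 2–3 µL purified DNA gyrase, 3 h at 37 °C (E. coli); stopped with 50% glycerol/0.25% bromophenol blue; 1% agarose in 1× TBE pH 8.3, 90 V 3 h; ethidium bromide stain; supercoiled band brightness by densitometry. Ciprofloxacin comparator.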

[2] = Inhibition of DNA gyrase assessed as pBR322 DNA relaxation at 2.5 uM
In short: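 Gyrase (60 nM) was incubated with supercoiled pBR322 DNA (6 nM) and increasing compound concentrations (0, 0.1, 0.25, 0.5, 2.5) without ATP for 1 h at 37 °C. Relaxation of the supercoiled DNA was evaluated.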

Staphylococcus aureus [3] = assay: Antimicrobial activity against Staphylococcus aureus by broth microdilution assay; assay type: functional
In short: (§1)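 Broth microdilution per NCCLS 1997 in 96-well plate; final inoculum 10^5 cfu/mL; incubated 35.7 °C in air 18–20 h; MIC read as lowest concentration with no visible growth.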

Escherichia coli [4] = assay: Antimicrobial activity against Escherichia coli by broth microdilution assay; assay type: functional; in short: as §1
Pseudomonas aeruginosa [5] = assay: Antimicrobial activity against Pseudomonas aeruginosa by broth microdilution assay; assay type: functional; in short: as §1
Klebsiella pneumoniae [6] = assay: Antimicrobial activity against Klebsiella pneumoniae by broth microdilution assay; assay type: functional; in short: as §1
Salmonella typhi = assay: Antimicrobial activity against Salmonella typhi by broth microdilution assay; assay type: functional, Salmonella enterica subsp. enterica serovar Typhi; conditions: Salmonella enterica
In short: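 Broth microdilution in 96-well plates following the NCCLS 1997 protocol. Final inoculum was 10^5 cfu/mL, with a control organism run alongside. Plates were incubated at 35.7 °C in air for 18–20 h. MIC is the lowest concentration with no visible growth.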

Bacillus subtilis [7] = assay: Antimicrobial activity against Bacillus subtilis by broth microdilution assay; assay type: functional; in short: as §1
Staphylococcus aureus [8] = assay: Antimicrobial activity against Staphylococcus aureus at 5 ug after 24 hrs by disk diffusion method; assay type: functional; conditions: read-out: IZ
In short: (§2)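 Inoculum made in 0.85% saline against McFarland standard, swabbed evenly onto nutrient agar; sterile filter-paper discs set equidistant and loaded with equal volumes of drug at varying amounts; zone of inhibition measured after 24 h at 37 °C; ciprofloxacin reference.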

Escherichia coli [9] = assay: Antimicrobial activity against Escherichia coli at 5 ug after 24 hrs by disk diffusion method; assay type: functional; conditions: read-out: IZ; in short: as §2
Pseudomonas aeruginosa [10] = assay: Antimicrobial activity against Pseudomonas aeruginosa at 5 ug after 24 hrs by disk diffusion method; assay type: functional; conditions: read-out: IZ; in short: as §2
Klebsiella pneumoniae [11] = assay: Antimicrobial activity against Klebsiella pneumoniae at 5 ug after 24 hrs by disk diffusion method; assay type: functional; conditions: read-out: IZ; in short: as §2
Salmonella typhimurium [12] = assay: Antimicrobial activity against Salmonella Typhimurium at 5 ug after 24 hrs by disk diffusion method; assay type: functional, Salmonella enterica subsp. enterica serovar Typhimurium; conditions: Salmonella enterica, read-out: IZ; in short: as §2
Staphylococcus aureus [13] = assay: Antimicrobial activity against Staphylococcus aureus at 10 ug after 24 hrs by disk diffusion method; assay type: functional; conditions: read-out: IZ; in short: as §2
Escherichia coli [14] = assay: Antimicrobial activity against Escherichia coli at 10 ug after 24 hrs by disk diffusion method; assay type: functional; conditions: read-out: IZ; in short: as §2
Pseudomonas aeruginosa [15] = assay: Antimicrobial activity against Pseudomonas aeruginosa at 10 ug after 24 hrs by disk diffusion method; assay type: functional; conditions: read-out: IZ; in short: as §2
Klebsiella pneumoniae [16] = assay: Antimicrobial activity against Klebsiella pneumoniae at 10 ug after 24 hrs by disk diffusion method; assay type: functional; conditions: read-out: IZ; in short: as §2
Salmonella typhimurium [17] = assay: Antimicrobial activity against Salmonella Typhimurium at 10 ug after 24 hrs by disk diffusion method; assay type: functional, Salmonella enterica subsp. enterica serovar Typhimurium; conditions: Salmonella enterica, read-out: IZ; in short: as §2
Bacillus subtilis [18] = assay: Antimicrobial activity against Bacillus subtilis at 10 ug after 24 hrs by disk diffusion method; assay type: functional; conditions: read-out: IZ; in short: as §2
Staphylococcus aureus [19] = assay: Antimicrobial activity against Staphylococcus aureus at 15 ug after 24 hrs by disk diffusion method; assay type: functional; conditions: read-out: IZ; in short: as §2
Escherichia coli [20] = assay: Antimicrobial activity against Escherichia coli at 15 ug after 24 hrs by disk diffusion method; assay type: functional; conditions: read-out: IZ; in short: as §2
Pseudomonas aeruginosa [21] = assay: Antimicrobial activity against Pseudomonas aeruginosa at 15 ug after 24 hrs by disk diffusion method; assay type: functional; conditions: read-out: IZ; in short: as §2
Klebsiella pneumoniae [22] = assay: Antimicrobial activity against Klebsiella pneumoniae at 15 ug after 24 hrs by disk diffusion method; assay type: functional; conditions: read-out: IZ; in short: as §2
Salmonella typhimurium [23] = assay: Antimicrobial activity against Salmonella Typhimurium at 15 ug after 24 hrs by disk diffusion method; assay type: functional, Salmonella enterica subsp. enterica serovar Typhimurium; conditions: Salmonella enterica, read-out: IZ; in short: as §2
Bacillus subtilis [24] = assay: Antimicrobial activity against Bacillus subtilis at 15 ug after 24 hrs by disk diffusion method; assay type: functional; conditions: read-out: IZ; in short: as §2
Staphylococcus aureus [25] = assay: Antimicrobial activity against Staphylococcus aureus at 20 ug after 24 hrs by disk diffusion method; assay type: functional; conditions: read-out: IZ; in short: as §2
Escherichia coli [26] = assay: Antimicrobial activity against Escherichia coli at 20 ug after 24 hrs by disk diffusion method; assay type: functional; conditions: read-out: IZ; in short: as §2
Pseudomonas aeruginosa [27] = assay: Antimicrobial activity against Pseudomonas aeruginosa at 20 ug after 24 hrs by disk diffusion method; assay type: functional; conditions: read-out: IZ; in short: as §2
Klebsiella pneumoniae [28] = assay: Antimicrobial activity against Klebsiella pneumoniae at 20 ug after 24 hrs by disk diffusion method; assay type: functional; conditions: read-out: IZ; in short: as §2
Salmonella typhimurium [29] = assay: Antimicrobial activity against Salmonella Typhimurium at 20 ug after 24 hrs by disk diffusion method; assay type: functional, Salmonella enterica subsp. enterica serovar Typhimurium; conditions: Salmonella enterica, read-out: IZ; in short: as §2
Bacillus subtilis [30] = assay: Antimicrobial activity against Bacillus subtilis at 20 ug after 24 hrs by disk diffusion method; assay type: functional; conditions: read-out: IZ; in short: as §2
Staphylococcus aureus [31] = assay: Antimicrobial activity against Staphylococcus aureus at 25 ug after 24 hrs by disk diffusion method; assay type: functional; conditions: read-out: IZ; in short: as §2
Escherichia coli [32] = assay: Antimicrobial activity against Escherichia coli at 25 ug after 24 hrs by disk diffusion method; assay type: functional; conditions: read-out: IZ; in short: as §2
Pseudomonas aeruginosa [33] = assay: Antimicrobial activity against Pseudomonas aeruginosa at 25 ug after 24 hrs by disk diffusion method; assay type: functional; conditions: read-out: IZ; in short: as §2
Klebsiella pneumoniae [34] = assay: Antimicrobial activity against Klebsiella pneumoniae at 25 ug after 24 hrs by disk diffusion method; assay type: functional; conditions: read-out: IZ; in short: as §2
Salmonella typhimurium [35] = assay: Antimicrobial activity against Salmonella Typhimurium at 25 ug after 24 hrs by disk diffusion method; assay type: functional, Salmonella enterica subsp. enterica serovar Typhimurium; conditions: Salmonella enterica, read-out: IZ; in short: as §2
Bacillus subtilis [36] = assay: Antimicrobial activity against Bacillus subtilis at 25 ug after 24 hrs by disk diffusion method; assay type: functional; conditions: read-out: IZ; in short: as §2

For `c1ccc(C2c3ccccc3N[C@H]3c4cccn4C[C@@H]23)cc1` (stereo partly drawn), the Activity [1] was “Active”, the Activity [2] was “Active” and the MIC50 (Staphylococcus aureus [3]) was 64 mg/L (≈ 223 µM). It also gave an MIC90 (Staphylococcus aureus [3]) of 128 mg/L (≈ 447 µM), an MIC50 (Escherichia coli [4]) of 2 mg/L (≈ 6.98 µM) and an MIC90 (Escherichia coli [4]) of 4 mg/L (≈ 14 µM). The MIC50 (Pseudomonas aeruginosa [5]) was 0.5 mg/L (≈ 1.75 µM), the MIC90 (Pseudomonas aeruginosa [5]) was 32 mg/L (≈ 112 µM) and the MIC50 (Klebsiella pneumoniae [6]) was 2 mg/L (≈ 6.98 µM). The MIC90 (Klebsiella pneumoniae [6]) was 32 mg/L (≈ 112 µM), the MIC50 (Salmonella typhi) was 1.64 mg/L (≈ 5.73 µM) and the MIC90 (Salmonella typhi) was 2.5 mg/L (≈ 8.73 µM). For the same compound, the MIC50 (Bacillus subtilis [7]) was 2.5 mg/L (≈ 8.73 µM), the MIC90 (Bacillus subtilis [7]) was 5 mg/L (≈ 17.5 µM) and the zone of inhibition at 5 µg/disc (Staphylococcus aureus [8]) was 9 mm. It also gave a zone of inhibition at 5 µg/disc (Escherichia coli [9]) of 10 mm, a zone of inhibition at 5 µg/disc (Pseudomonas aeruginosa [10]) of 10 mm and a zone of inhibition at 5 µg/disc (Klebsiella pneumoniae [11]) of 20 mm. For the same compound, the zone of inhibition at 5 µg/disc (Salmonella typhimurium [12]) was 10 mm, the zone of inhibition at 10 µg/disc (Staphylococcus aureus [13]) was 12 mm and the zone of inhibition at 10 µg/disc (Escherichia coli [14]) was 16 mm. For the same compound, the zone of inhibition at 10 µg/disc (Pseudomonas aeruginosa [15]) was 16 mm, the zone of inhibition at 10 µg/disc (Klebsiella pneumoniae [16]) was 26 mm and the zone of inhibition at 10 µg/disc (Salmonella typhimurium [17]) was 16 mm. It also gave a zone of inhibition at 10 µg/disc (Bacillus subtilis [18]) of 7 mm, a zone of inhibition at 15 µg/disc (Staphylococcus aureus [19]) of 13 mm and a zone of inhibition at 15 µg/disc (Escherichia coli [20]) of 18 mm. It also gave a zone of inhibition at 15 µg/disc (Pseudomonas aeruginosa [21]) of 17 mm, a zone of inhibition at 15 µg/disc (Klebsiella pneumoniae [22]) of 30 mm and a zone of inhibition at 15 µg/disc (Salmonella typhimurium [23]) of 18 mm. For the same compound, the zone of inhibition at 15 µg/disc (Bacillus subtilis [24]) was 6 mm, the zone of inhibition at 20 µg/disc (Staphylococcus aureus [25]) was 14 mm and the zone of inhibition at 20 µg/disc (Escherichia coli [26]) was 20 mm. The zone of inhibition at 20 µg/disc (Pseudomonas aeruginosa [27]) was 22 mm, the zone of inhibition at 20 µg/disc (Klebsiella pneumoniae [28]) was 34 mm and the zone of inhibition at 20 µg/disc (Salmonella typhimurium [29]) was 22 mm. It also gave a zone of inhibition at 20 µg/disc (Bacillus subtilis [30]) of 7 mm, a zone of inhibition at 25 µg/disc (Staphylococcus aureus [31]) of 17 mm and a zone of inhibition at 25 µg/disc (Escherichia coli [32]) of 23 mm. It also gave a zone of inhibition at 25 µg/disc (Pseudomonas aeruginosa [33]) of 24 mm, a zone of inhibition at 25 µg/disc (Klebsiella pneumoniae [34]) of 36 mm and a zone of inhibition at 25 µg/disc (Salmonella typhimurium [35]) of 24 mm. It also gave a zone of inhibition at 25 µg/disc (Bacillus subtilis [36]) of 9 mm.
